Test results reported in ChEMBL document CHEMBL1133863, “Dual neurokinin NK(1)/NK(2) antagonists: N-[(R,R)-(E)-1-arylmethyl-3-(2-oxo-azepan-3-yl)carbamoyl]allyl-N-methyl-3,5-bis(trifluoromethyl)benzamides and 3-[N'-3,5-bis(trifluoromethyl)benzoyl-N-arylmethyl-N'-methylhydrazino]-N-[(R)-2-oxo-azepan-3-yl]propionamides” (Bioorg Med Chem Lett, 2001).

Biological target: T1, Substance-K receptor (Homo sapiens, UniProt P21452)
T1 sequence (P21452 whole entry): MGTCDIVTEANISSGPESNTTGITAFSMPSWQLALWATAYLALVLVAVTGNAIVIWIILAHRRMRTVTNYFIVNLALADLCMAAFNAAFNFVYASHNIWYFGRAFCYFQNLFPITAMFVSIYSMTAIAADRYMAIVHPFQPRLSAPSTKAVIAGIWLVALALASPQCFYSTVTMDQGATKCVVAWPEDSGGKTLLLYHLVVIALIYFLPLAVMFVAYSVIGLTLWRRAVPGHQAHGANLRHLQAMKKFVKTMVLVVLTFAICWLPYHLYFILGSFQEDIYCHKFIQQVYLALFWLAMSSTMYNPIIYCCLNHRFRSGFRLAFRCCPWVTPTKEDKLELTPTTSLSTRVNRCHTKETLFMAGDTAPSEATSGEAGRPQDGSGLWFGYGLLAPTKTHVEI
Experiment: In vitro binding affinity for Tachykinin receptor 2 of human-CHO cells using 125 I-NKA radioligand
Format: cell-based
Outline: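 Whole CHO cells stably expressing recombinant human NK2 receptor (3×10^5 per well) incubated 20 min at room temperature with 0.05 nM [125I]-NKA (2200 Ci/mmol) and a range of test concentrations in 20 mM HEPES pH 7.4 with 2 mM MnSO4 and 6 mM MgCl2. Nonspecific binding defined with 50 nM NKA. Rapid filtration, four ice-cold Tricine washes, scintillation counting; triplicate samples.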

IC50 [nM] | SMILES
26 | CN(C(=O)c1cc(C(F)(F)F)cc(C(F)(F)F)c1)[C@@H](/C=C/C(=O)N[C@@H]1CCCCNC1=O)Cc1cc(Br)c(Br)s1
60 | CN(C(=O)c1cc(C(F)(F)F)cc(C(F)(F)F)c1)[C@@H](/C=C/C(=O)N[C@@H]1CCCCNC1=O)Cc1ccc2ccccc2c1
55 | CN(C(=O)c1cc(C(F)(F)F)cc(C(F)(F)F)c1)N(CCC(=O)N[C@@H]1CCCCNC1=O)Cc1ccc2ccccc2c1
17 | CN(C(=O)c1cc(C(F)(F)F)cc(C(F)(F)F)c1)[C@@H](/C=C/C(=O)N[C@@H]1CCCCNC1=O)Cc1cc(Cl)c(Cl)s1
203 | CN(C(=O)c1cc(C(F)(F)F)cc(C(F)(F)F)c1)[C@@H](/C=C/C(=O)NC1CCCCCC1)Cc1ccc(Cl)cc1
19.5 | CN(C(=O)c1cc(C(F)(F)F)cc(C(F)(F)F)c1)N(CCC(=O)N[C@@H]1CCCCNC1=O)Cc1cc(Br)c(Br)s1
66 | CN(C(=O)c1cc(C(F)(F)F)cc(C(F)(F)F)c1)[C@@H](/C=C/C(=O)NC1(C(N)=O)CCCCC1)Cc1ccc(Cl)cc1
24 | CN(C(=O)c1cc(C(F)(F)F)cc(C(F)(F)F)c1)[C@@H](/C=C/C(=O)N[C@@H]1CCCCNC1=O)Cc1cn(C)c2ccccc12
5.5 | CN(C(=O)c1cc(C(F)(F)F)cc(C(F)(F)F)c1)N(CCC(=O)N[C@@H]1CCCCNC1=O)Cc1ccc(Cl)c(Cl)c1
5.5 | CN(C(=O)c1cc(C(F)(F)F)cc(C(F)(F)F)c1)[C@@H](/C=C/C(=O)N[C@@H]1CCCCNC1=O)Cc1ccc(Cl)c(Cl)c1 [DNK333]
